The values that follow come from publication PMC9371903 (Nucleic Acids Research, 2022).

Experiment [1] relates to PML-NBs in IMR90 normal human fibroblasts (control vector or activated RAS). Description: PML-NB formation by anti-PML immunofluorescence. The settings on record: 24h treatment, 5 μM pyrithione. It counts as cell-based. The essentials: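 IMR90 fibroblasts in pyruvate-free DMEM with 10% FBS and 1% penicillin/streptomycin, transduced with retroviral pBABE control or pBABE-RAS-V12. On day 6, plated on coverslips and treated next day for 24 h with vehicle, 5 μM pyrithione or 1 μM TPEN. Cells fixed in 4% PFA, permeabilised with 0.4% Triton X-100 and 0.1 M glycine, then blocked in 3% BSA. Anti-PML (1/250, overnight, 4°C), Alexa 568 secondary, DAPI. PML-NBs per cell and PML-NBs >1 μm counted.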

Experiment [2] concerns the target SUMO1 (residues 2–97 of human SUMO1 with a C52A substitution) (Homo sapiens, UniProt P63165, C52A). Description: ITC binding to SUMO1.
Experiment [3] deals with ΔN-SUMO1 (residues 17–97 of human SUMO1) (Homo sapiens, UniProt P63165, C52A). Description: ITC binding to ΔN-SUMO1. Particulars: ΔN-SUMO1, 20 mM Tris–HCl pH 7.4, 25°C.
Experiment [4] addresses UBC9 (residues 2-158 of human UBC9) (human, UniProt P63279 2-158). Description: ITC.
Experiment [5] concerns the target SUMO2 (residues 2-93 of human SUMO2 with a C48A substitution) (human, UniProt P61956 2-93, C48A). As to the kind of experiment: ITC. Background: ITC needs no label: the signal is the heat of the interaction.
The target in experiment [6] is ΔN-SUMO2 (residues 14-93) (human, UniProt P61956 14-93, C48A). Description: ITC.

In general, Kd refers to the equilibrium constant for the complex coming apart. Lower therefore signals tighter binding.

Chain of SUMO2 (residues 2-93 of human SUMO2 with a C48A substitution) (P61956 2-93 C48A): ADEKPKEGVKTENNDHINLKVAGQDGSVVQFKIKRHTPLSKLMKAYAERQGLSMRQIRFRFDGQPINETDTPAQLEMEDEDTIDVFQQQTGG
Chain of UBC9 (residues 2-158 of human UBC9) (P63279 2-158): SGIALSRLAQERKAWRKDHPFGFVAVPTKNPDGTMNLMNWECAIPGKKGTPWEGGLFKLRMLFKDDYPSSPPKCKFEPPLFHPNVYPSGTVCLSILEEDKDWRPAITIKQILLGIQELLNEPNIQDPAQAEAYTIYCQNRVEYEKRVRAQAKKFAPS
Chain of ΔN-SUMO2 (residues 14-93) (P61956 14-93 C48A): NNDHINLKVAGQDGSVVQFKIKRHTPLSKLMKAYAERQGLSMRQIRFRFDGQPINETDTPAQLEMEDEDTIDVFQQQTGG

`[O-][n+]1ccccc1S` [pyrithione]: the “formation of PML-NBs” value in experiment [1] (Ras-expressing (senescent) IMR90 cells) is “induces significantly the formation of PML-NBs”; in experiment [1] (vector-control IMR90 cells) it was “only a marginal increase”.

As for “UBC9: residues 2–158 of human UBC9; E2 SUMO conjugating enzyme”, the Kd in experiment [2] (ITC, SUMO1, 20 mM Tris–HCl pH 7.4, 25°C) turned out to be 29 ± 11 nM; in experiment [3], 73 ± 15 nM. The “fold stronger binding to SUMO1 in comparison to ΔN-SUMO1” value in experiment [2] (ratio of ITC KD values, 20 mM Tris–HCl pH 7.4) is on record as “roughly 2.5 fold”.

B1: ΔN-SUMO1 (residues 17-97 of human SUMO1) (domain or fragment, UniProt P63165 17-97, looked up)
chain: KEGEYIKLKVIGQDSSEIHFKVKMTTHLKKLKESYAQRQGVPMNSLRFLFEGQRIADNHTPKELGMEEEDVIEVYQEQTGG
B1 displayed a Kd in experiment [4] of 73 ± 15 nM.

Turning to YKTSVATQADPEEIIVLDDDD [Daxx-SIM-2SD (Daxx-SIM with S/D substitutions at positions 737 and 739)], the Kd in experiment [5] is 1000 ± 100 nM; in experiment [6] it was 510 ± 110 nM.
